Test results from the RNAGym collection of RNA variant scans (doi:10.1038/s41586-018-0170-7).

B1: tRNA (parent)
chain: GUUCCGUUGGCGUAAUGGUAACGCGUCUCCCUCCUAAGGAGAAGACUGCGGGUUCGAGUCCCGUACGGAACG

Variants of: B1
Assay: yeast fitness, log relative to wild type (ln ratio); higher = fitter; tRNA-Arg(CCU), competitive growth, 37 C, 1 M NaCl
Outline: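 Variants were counted by 125 bp paired-end Illumina sequencing after pools of a combinatorial tRNA-Arg(CCU) library, held on a HIS3 centromeric plasmid in BY4742 lacking the chromosomal gene, grew ~6.5 generations (~26.5 h) in SC-HIS 1M NaCl at 37 °C. Each genotype's fitness is the natural log of its generations relative to the wild type's. Generations were OD-scaled log2 output/input frequencies, inverse-variance weighted over replicates.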

Row | Variant | yeast fitness (ln)
1 | AUUCCAUUGGCGUAAUGGUAACGCGUCUCCCUCCUAAGGAGACGAUUGCGGGUUCGAGUCCCGUACGGAACG | -0.0957
2 | AUUCCAUUGGCGUAAUGGUAACGCGUUUCCCUCCUAAGGAGACGAUUGCGGGUUCGAGUCCCGUACGGGAUG | -0.268
3 | AUUCCAUUGGCGUAAUGGUAACGCGUCUCCCUCCUAAGGAGACGACUGCGGGUUCGAGUCCCGUAUGGAGUG | -0.377
4 | AUUCCAUUGGCGUAAUGGUAACGCGUCUCCCUCCUAAGGAGACGAUUGCGGGUUCGAGUCCCGUAAGGAAUG | -0.26
5 | AUUCCAUUGGCGUAAUGGUAACGCGUCUCCCUCCUAAGGAGACGAUUGCGGGUUCGAGUCCCGUACGGGGCG | -0.251
6 | AUUCCAUUGGCGUAAUGGUAACGCGUCUCCCUCCUAAGGAGACGAUUGCGGGUUCGAGUCCCGUACGGGUCG | -0.283
7 | AUUCCAUUGGCGUAAUGGUAACGCGUCUCCCUCCUAAGGAGACGACUGCGGGUUCGAGUCCCGUACGGGUUG | -0.503
8 | AUUCCAUUGGCGUAAUGGUAACGCGUCUCCCUCCUAAGGAGACGACUGCGGGUUCGAGUCCCGUACGGAAUG | -0.257
9 | AUUCCAUUGGCGUAAUGGUAACGCGUUUCCCUCCUAAGGAGACGAUUGCGGGUUCGAGUCCCGUACGGGUCG | -0.259
10 | AUUCCAUUGGCGUAAUGGUAACGCGUUUCCCUCCUAAGGAGACGAUUGCGGGUUCGAGUCCCGUACGGGGCG | -0.265
11 | AUUCCAUUGGCGUAAUGGUAACGCGUCUCCCUCCUAAGGAGACGACUGCGGGUUCGAGUCCCGUAUGGAUUG | -0.405
12 | AUUCCAUUGGCGUAAUGGUAACGCGUUUCCCUCCUAAGGAGACGAUUGCGGGUUCGAGUCCCGUACGGAGUG | -0.315
13 | AUUCCAUUGGCGUAAUGGUAACGCGUCUCCCUCCUAAGGAGACGAUUGCGGGUUCGAGUCCCGUAUGGAGUG | -0.338
14 | AUUCCAUUGGCGUAAUGGUAACGCGUCUCCCUCCUAAGGAGAAGACUGCGGGUUCGAGUCCCGUACGGGUCG | -0.166
15 | AUUCCAUUGGCGUAAUGGUAACGCGUCUCCCUCCUAAGGAGAAGACUGCGGGUUCGAGUCCCGUACGGGGCG | -0.104
16 | AUUCCAUUGGCGUAAUGGUAACGCGUCUCCCUCCUAAGGAGACGAUUGCGGGUUCGAGUCCCGUAAGGGGUG | -0.261
17 | AUUCCAUUGGCGUAAUGGUAACGCGUCUCCCUCCUAAGGAGACGACUGCGGGUUCGAGUCCCGUAUGGAACG | -0.195
18 | AUUCCAUUGGCGUAAUGGUAACGCGUUUCCCUCCUAAGGAGACGACUGCGGGUUCGAGUCCCGUACGGAGUG | -0.351
19 | AUUCCAUUGGCGUAAUGGUAACGCGUCUCCCUCCUAAGGAGAAGACUGCGGGUUCGAGUCCCGUACGGGUUG | -0.247
20 | AUUCCAUUGGCGUAAUGGUAACGCGUCUCCCUCCUAAGGAGACGACUGCGGGUUCGAGUCCCGUAAGGAUCG | -0.201
21 | AUUCCAUUGGCGUAAUGGUAACGCGUUUCCCUCCUAAGGAGACGACUGCGGGUUCGAGUCCCGUACGGAUCG | -0.3
22 | AUUCCAUUGGCGUAAUGGUAACGCGUUUCCCUCCUAAGGAGACGACUGCGGGUUCGAGUCCCGUACGGAGCG | -0.21
23 | AUUCCAUUGGCGUAAUGGUAACGCGUCUCCCUCCUAAGGAGACGAUUGCGGGUUCGAGUCCCGUAUGGAUUG | -0.331
24 | AUUCCAUUGGCGUAAUGGUAACGCGUCUCCCUCCUAAGGAGACGAUUGCGGGUUCGAGUCCCGUACGGAUUG | -0.191
25 | AUUCCAUUGGCGUAAUGGUAACGCGUUUCCCUCCUAAGGAGACGACUGCGGGUUCGAGUCCCGUACGGAACG | -0.204

Row | Variant | yeast fitness (ln)
26 | AUUCCAUUGGCGUAAUGGUAACGCGUCUCCCUCCUAAGGAGACGACUGCGGGUUCGAGUCCCGUACGGAUUG | -0.218
27 | AUUCCAUUGGCGUAAUGGUAACGCGUUUCCCUCCUAAGGAGACGAUUGCGGGUUCGAGUCCCGUACGGGGUG | -0.374
28 | AUUCCAUUGGCGUAAUGGUAACGCGUCUCCCUCCUAAGGAGACGACUGCGGGUUCGAGUCCCGUAUGGAAUG | -0.144
29 | AUUCCAUUGGCGUAAUGGUAACGCGUCUCCCUCCUAAGGAGAAGACUGCGGGUUCGAGUCCCGUACGGAUUG | -0.153
30 | AUUCCAUUGGCGUAAUGGUAACGCGUCUCCCUCCUAAGGAGACGAUUGCGGGUUCGAGUCCCGUAUGGGGUG | -0.274
31 | AUUCCAUUGGCGUAAUGGUAACGCGUCUCCCUCCUAAGGAGAAGACUGCGGGUUCGAGUCCCGUACGGAGUG | -0.115
32 | AUUCCAUUGGCGUAAUGGUAACGCGUCUCCCUCCUAAGGAGACGAUUGCGGGUUCGAGUCCCGUACGGAGUG | -0.214
33 | AUUCCAUUGGCGUAAUGGUAACGCGUCUCCCUCCUAAGGAGAAGACUGCGGGUUCGAGUCCCGUACGGAUCG | -0.0929
34 | AUUCCAUUGGCGUAAUGGUAACGCGUCUCCCUCCUAAGGAGAAGACUGCGGGUUCGAGUCCCGUACGGAGCG | -0.156
35 | AUUCCAUUGGCGUAAUGGUAACGCGUCUCCCUCCUAAGGAGAAGACUGCGGGUUCGAGUCCCGUACGGGGUG | -0.178
36 | AUUCCAUUGGCGUAAUGGUAACGCGUUUCCCUCCUAAGGAGACGACUGCGGGUUCGAGUCCCGUACGGAUUG | -0.314
37 | AUUCCAUUGGCGUAAUGGUAACGCGUCUCCCUCCUAAGGAGACGACUGCGGGUUCGAGUCCCGUAUGGAGCG | -0.213
38 | AUUCCAUUGGCGUAAUGGUAACGCGUCUCCCUCCUAAGGAGACGACUGCGGGUUCGAGUCCCGUAUGGAUCG | -0.374
39 | AUUCCAUUGGCGUAAUGGUAACGCGUUUCCCUCCUAAGGAGACGACUGCGGGUUCGAGUCCCGUACGGGGCG | -0.0719
40 | AUUCCAUUGGCGUAAUGGUAACGCGUCUCCCUCCUAAGGAGACGAUUGCGGGUUCGAGUCCCGUACGGGUUG | -0.473
41 | AUUCCAUUGGCGUAAUGGUAACGCGUCUCCCUCCUAAGGAGACGACUGCGGGUUCGAGUCCCGUAUGGGGUG | -0.245
42 | AUUCCAUUGGCGUAAUGGUAACGCGUCUCCCUCCUAAGGAGACGAUUGCGGGUUCGAGUCCCGUACGGGAUG | -0.194
43 | AUUCCAUUGGCGUAAUGGUAACGCGUCUCCCUCCUAAGGAGACGACUGCGGGUUCGAGUCCCGUACGGAGUG | -0.27
44 | AUUCCAUUGGCGUAAUGGUAACGCGUCUCCCUCCUAAGGAGACGAUUGCGGGUUCGAGUCCCGUAUGGAAUG | -0.0152
45 | AUUCCAUUGGCGUAAUGGUAACGCGUCUCCCUCCUAAGGAGAAGACUGCGGGUUCGAGUCCCGUACGGGAUG | -0.146
46 | AUUCCAUUGGCGUAAUGGUAACGCGUCUCCCUCCUAAGGAGACGAUUGCGGGUUCGAGUCCCGUACGGAUCG | -0.206
47 | AUUCCAUUGGCGUAAUGGUAACGCGUCUCCCUCCUAAGGAGACGAUUGCGGGUUCGAGUCCCGUACGGAGCG | -0.188
48 | AUUCCAUUGGCGUAAUGGUAACGCGUCUCCCUCCUAAGGAGACGAUUGCGGGUUCGAGUCCCGUAAGGAUCG | -0.143
49 | AUUCCAUUGGCGUAAUGGUAACGCGUCUCCCUCCUAAGGAGACGAUUGCGGGUUCGAGUCCCGUAUGGAACG | -0.295
50 | AUUCCAUUGGCGUAAUGGUAACGCGUUUCCCUCCUAAGGAGACGAUUGCGGGUUCGAGUCCCGUAAGGGGUG | -0.302

Row | Variant | yeast fitness (ln)
51 | AUUCCAUUGGCGUAAUGGUAACGCGUUUCCCUCCUAAGGAGACGAUUGCGGGUUCGAGUCCCGUACGGAUUG | -0.263
52 | AUUCCAUUGGCGUAAUGGUAACGCGUCUCCCUCCUAAGGAGACGACUGCGGGUUCGAGUCCCGUAUGGGUUG | -0.402
53 | AUUCCAUUGGCGUAAUGGUAACGCGUUUCCCUCCUAAGGAGACGAUUGCGGGUUCGAGUCCCGUACGGAACG | -0.233
54 | AUUCCAUUGGCGUAAUGGUAACGCGUCUCCCUCCUAAGGAGACGACUGCGGGUUCGAGUCCCGUAAGGAGUG | -0.297
55 | AUUCCAUUGGCGUAAUGGUAACGCGUCUCCCUCCUAAGGAGACGAUUGCGGGUUCGAGUCCCGUAUGGAUCG | -0.24
56 | AUUCCAUUGGCGUAAUGGUAACGCGUCUCCCUCCUAAGGAGACGAUUGCGGGUUCGAGUCCCGUAUGGAGCG | -0.194
57 | AUUCCAUUGGCGUAAUGGUAACGCGUCUCCCUCCUAAGGAGACGAUUGCGGGUUCGAGUCCCGUAUGGGGCG | -0.184
58 | AUUCCAUUGGCGUAAUGGUAACGCGUCUCCCUCCUAAGGAGACGAUUGCGGGUUCGAGUCCCGUAUGGGUCG | -0.479
59 | AUUCCAUUGGCGUAAUGGUAACGCGUCUCCCUCCUAAGGAGACGACUGCGGGUUCGAGUCCCGUACGGAGCG | -0.12
60 | AUUCCAUUGGCGUAAUGGUAACGCGUCUCCCUCCUAAGGAGACGACUGCGGGUUCGAGUCCCGUACGGAUCG | -0.221
61 | AUUCCAUUGGCGUAAUGGUAACGCGUCUCCCUCCUAAGGAGACGAUUGCGGGUUCGAGUCCCGUAAGGAUUG | -0.171
62 | AUUCCAUUGGCGUAAUGGUAACGCGUCUCCCUCCUAAGGAGACGAUUGCGGGUUCGAGUCCCGUAUGGGUUG | -0.4
63 | AUUCCAUUGGCGUAAUGGUAACGCGUCUCCCUCCUAAGGAGACGACUGCGGGUUCGAGUCCCGUAUGGGGCG | -0.253
64 | AUUCCAUUGGCGUAAUGGUAACGCGUUUCCCUCCUAAGGAGACGACUGCGGGUUCGAGUCCCGUACGGGAUG | -0.598
65 | AUUCCAUUGGCGUAAUGGUAACGCGUCUCCCUCCUAAGGAGACGAUUGCGGGUUCGAGUCCCGUACGGGGUG | -0.252
66 | AUUCCAUUGGCGUAAUGGUAACGCGUUUCCCUCCUAAGGAGAAGACUGCGGGUUCGAGUCCCGUACGGAACG | -0.134
67 | AUUCCAUUGGCGUAAUGGUAACGCGUCUCCCUCCUAAGGAGACGACUGCGGGUUCGAGUCCCGUAUGGGAUG | -0.811
68 | AUUCCAUUGGCGUAAUGGUAACGCGUCUCCCUCCUAAGGAGACGAUUGCGGGUUCGAGUCCCGUAUGGGAUG | -0.252
69 | AUUCCAUUGGCGUAAUGGUAACGCGUUUCCCUCCUAAGGAGACGACUGCGGGUUCGAGUCCCGUACGGGUUG | -0.684
70 | AUUCCAUUGGCGUAAUGGUAACGCGUUUCCCUCCUAAGGAGACGAUUGCGGGUUCGAGUCCCGUACGGGUUG | -0.399
71 | AUUCCAUUGGCGUAAUGGUAACGCGUUUCCCUCCUAAGGAGACGAUUGCGGGUUCGAGUCCCGUACGGAUCG | -0.201
72 | AUUCCAUUGGCGUAAUGGUAACGCGUUUCCCUCCUAAGGAGACGAUUGCGGGUUCGAGUCCCGUACGGAGCG | -0.285
73 | AUUCCAUUGGCGUAAUGGUAACGCGUCUCCCUCCUAAGGAGACGAUUGCGGGUUCGAGUCCCGUACGGAAUG | -0.145
74 | AUUCCAUUGGCGUAAUGGUAACGCGUCUCCCUCCUAAGGAGACGACUGCGGGUUCGAGUCCCGUACGGGAUG | -0.335
75 | AUUCCAUUGGCGUAAUGGUAACGCGUUUCCCUCCUAAGGAGACGACUGCGGGUUCGAGUCCCGUACGGGGUG | -0.33
